Experimental data taken from ChEMBL document CHEMBL1151811, “Isolation, structure elucidation, and biological activity of virgineone from Lachnum Wirgineum using the genome-wide Candida albicans fitness test” (2009).
Values after ≈ are worked out from the molar mass of the structure shown. Active and inactive are the calls of the source. The calls are words filed in the database; no cut-off is given here.

Assays:
Clavispora lusitaniae = assay: Antifungal activity against Candida lusitaniae MY1396 after 20 hrs; assay type: functional; conditions: MY1396, 20 h
Outline: (§1)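 Broth MIC with cells seeded at 10⁵ cfu/mL and exposed to 2-fold serial compound dilutions in growth medium, 37 °C for 20 h. MIC taken as the minimum inhibitory concentration.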

Pichia kudriavzevii = assay: Antifungal activity against Candida krusei ATCC 6258 after 20 hrs; assay type: functional; conditions: ATCC 6258, 20 h
Outline: (§2)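 Broth MIC. Cells inoculated at 10⁵ cfu/mL in growth medium with 2-fold serial dilutions of compound. Incubated 20 h at 37 °C. MIC taken as minimum inhibitory concentration. For line 2 the medium held 50% mouse serum.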

Aspergillus fumigatus [1] = assay: Antifungal activity against Aspergillus fumigatus MF5568 after 20 hrs; assay type: functional; conditions: MF5568, 20 h; outline: as §1
Aspergillus fumigatus [2] = assay: Antifungal activity against Aspergillus fumigatus MF5568 in presence of 50% human serum after 20 hrs; assay type: functional; conditions: MF5568, 20 h; outline: as §1
[3] = test system: Trichophyton mentagrophytes; assay: Antifungal activity against Trichophyton mentagrophytes MF7004 after 20 hrs; assay type: functional; conditions: MF7004, 20 h; outline: as §1
Staphylococcus aureus = assay: […] activity against Staphylococcus aureus MB2865; assay type: functional
Nakaseomyces glabratus = assay: Antifungal activity against Candida glabrata MY1381 after 20 hrs; assay type: functional; conditions: MY1381, 20 h; outline: as §2
Candida parapsilosis = assay: Antifungal activity against Candida parapsilosis ATCC 22019 after 20 hrs; assay type: functional; conditions: Lodderomyces parapsilosis, ATCC 22019, 20 h; outline: as §2
Candida albicans [4] = assay: Antifungal activity against Candida albicans MY1055 after 20 hrs; assay type: functional; conditions: MY1055, 20 h; outline: as §2
Candida albicans [5] = assay: Antifungal activity against Candida albicans MY1055 in presence of 50% mouse serum after 20 hrs; assay type: functional; conditions: MY1055, 20 h; outline: as §2
Candida albicans [6] = assay: Antifungal activity against Candida albicans MY1055 infected in DBA/2 mouse assessed as mouse mortality at 100 mg/kg, ip twice daily measured after 4 days postinfection; assay type: functional; conditions: route intraperitoneal
Outline: (§3)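 Mice infected iv via lateral tail vein with C. albicans MY1055 at 2.51 × 10⁴ cfu/mouse. Five DBA/2 mice per group, dosed ip twice daily; compound formulated in 5% DMSO in sterile distilled water. Mortality and general health observed for 4 days after challenge.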

Candida albicans [7] = assay: Antifungal activity against Candida albicans MY1055 infected in DBA/2 mouse assessed as mouse mortality at 50 mg/kg, ip twice daily measured after 4 days postinfection; assay type: functional; conditions: route intraperitoneal; outline: as §3
Candida albicans [8] = assay: Antifungal activity against Candida albicans MY1055 infected in DBA/2 mouse assessed as reduction in fugal CFU treated mouse twice daily measured after 4 days postinfection; assay type: functional, organism-based
Outline: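 DBA/2 mice (5 per group) were infected iv via lateral tail vein with 2.51 × 10⁴ cfu/mouse. They were dosed ip twice daily at 100 or 50 mg/kg in 5% DMSO/sterile water. On day 4, kidneys were homogenized in saline, diluted 10-fold serially, plated on SDA and incubated at 35 °C for 30–48 h. Cfu/g kidney were compared with sham-treated controls by paired two-tailed t-test.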

Structure (SMILES) | MIC (Clavispora lusitaniae) | MIC (Pichia kudriavzevii) | MIC (Aspergillus fumigatus [1]) | MIC (Aspergillus fumigatus [2]) | MIC [3] | MIC (Staphylococcus aureus) | MIC (Nakaseomyces glabratus) | MIC (Candida parapsilosis) | MIC (Candida albicans [4]) | MIC (Candida albicans [5]) | Activity (Candida albicans [6]) | Activity (Candida albicans [7]) | Activity (Candida albicans [8])
CC[C@H](C)C[C@H](C)CCCCCCCCC(=O)N[C@H]1C[C@@H](O)[C@@H](NCCN)NC(=O)[C@@H]2[C@@H](O)CCN2C(=O)[C@H]([C@H](O)CCN)NC(=O)[C@H]([C@H](O)[C@@H](O)c2ccc(O)cc2)NC(=O)[C@@H]2C[C@@H](O)CN2C(=O)[C@H]([C@@H](C)O)NC1=O [CASPOFUNGIN] | < 0.03 µg/mL | 1 µg/mL (≈ 0.915 µM) | 32 µg/mL (≈ 29.3 µM) | 32 µg/mL | 32 µg/mL (≈ 29.3 µM) | > 32 µg/mL | 0.25 µg/mL (≈ 0.229 µM) | 0.5 µg/mL (≈ 0.457 µM) | 0.5 µg/mL (≈ 0.457 µM) | 0.25 µg/mL |  |  | 
CC(CCCCCCCCC(=O)CCCCCCCCCC(O)CO[C@@H]1O[C@H](CO)[C@@H](O)[C@H](O)[C@@H]1O)C(=O)C1=C(O)C(Cc2ccc(O)cc2)NC1=O (stereo partly drawn) [VIRGINEONE] | 4 µg/mL (≈ 5.33 µM) | 16 µg/mL (≈ 21.3 µM) | 8 µg/mL (≈ 10.7 µM) | > 32 µg/mL | 8 µg/mL (≈ 10.7 µM) | 16 µg/mL (≈ 21.3 µM) | 8 µg/mL (≈ 10.7 µM) | 8 µg/mL (≈ 10.7 µM) | 8 µg/mL (≈ 10.7 µM) | > 32 µg/mL | 100% | 40% | inactive
